SR-BI HDL uptake: mouse SR-BI HDL lipid transfer inhibition. Q61009. ldlA[mSR-BI] CHO cells, DiI-HDL uptake fluorescence, 3 h. inhibition, % at 12.5 µM. 320,000 tested, 0.96% active;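 active = mean replicate inhibition of at least 70% and a set share of replicates each scoring 70 or more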
Target sequence (Q61009 whole entry, looked up): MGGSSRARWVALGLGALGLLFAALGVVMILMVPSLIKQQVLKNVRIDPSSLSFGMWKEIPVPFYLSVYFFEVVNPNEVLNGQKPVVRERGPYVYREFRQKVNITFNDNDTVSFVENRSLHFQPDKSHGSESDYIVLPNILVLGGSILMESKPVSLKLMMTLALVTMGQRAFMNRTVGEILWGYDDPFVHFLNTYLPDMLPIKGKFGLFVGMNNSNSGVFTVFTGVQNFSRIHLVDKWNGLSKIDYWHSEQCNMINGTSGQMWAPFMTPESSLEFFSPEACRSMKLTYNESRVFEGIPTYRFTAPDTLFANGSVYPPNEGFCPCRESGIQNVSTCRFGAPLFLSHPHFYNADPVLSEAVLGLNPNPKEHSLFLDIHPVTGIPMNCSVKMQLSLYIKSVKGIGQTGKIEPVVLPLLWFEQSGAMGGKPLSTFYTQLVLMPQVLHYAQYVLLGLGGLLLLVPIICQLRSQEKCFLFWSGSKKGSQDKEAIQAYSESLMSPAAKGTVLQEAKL
Vif inh: inhibitors of HIV Vif; HEK293T cells, Vif self-association by quenched fluorescence, imaging, 24 h; AID 602346; inhibition, % at 7.49 µM; 340,000 tested, 0.35% active; in the data active = inhibition above about 50%, passing the limit was not always enough
C2C12 statin: protects C2C12 myotubes from simvastatin toxicity; rescue of ATP level, % at 7.49 µM; AID 602340; 330,000 tested, 0.78% active; ATP luminescence, 48 h; scaled: DMSO 0, geranylgeraniol control 100;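 active = mean ATP rescue above about 67%, or every replicate alone reaching that limit, limit read from the data, passing the limit was not always enough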;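 also: myotubes were challenged with 10 µM simvastatin during compound exposure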
SR-BI uptake up: SR-BI HDL lipid transfer activation. CHO ldlA[mSR-BI] cells, DiI-HDL uptake fluorescence, 3 h; 100 = double the neutral-control signal. activation, % at 12.5 µM. 320,000 tested, 0.096% active. AID 504775;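 active = mean replicate activation of at least 60% and every replicate at or above 60%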
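Test system: SR-BI-overexpressing, LDLR-lacking CHO cells. Measured by: DiI fluorescence, bottom read. Medium: Ham's F12 with 0.5% BSA, HEPES 25 mM, pH 7.4. Timing: 3 h uptake period with compound, 37 °C.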
Each line names hits and unclear results; the compound was inactive in the other large screens. Rows were chosen to be rich in hits. Some 1.7% of all compounds tested hit in one or more screens of this group.

Cc1ccc(S(=O)(=O)n2nc(OC(=O)C3CCCCC3)cc2N)cc1	none
CO[C@H]1CN(C)C(=O)c2cc(NC(=O)C3CC3)ccc2OC[C@@H](C)N(C(=O)CN(C)C)C[C@@H]1C	none (no result: SR-BI HDL uptake, Vif inh, SR-BI uptake up)
O=c1cc(CN2CCN(c3ccc(F)cc3)CC2)c2cc3c(cc2o1)CCCC3	SR-BI HDL uptake 71
CON/C=C(\C=Nc1ccc(Cl)cc1)c1ncc(C(F)(F)F)cc1Cl	SR-BI HDL uptake 73.0
O=[N+]([O-])c1ccc(N/N=C/c2c[nH]c3ccccc23)c(S(=O)(=O)Nc2ccc(Cl)cc2)c1	SR-BI HDL uptake 94
CCCCn1c(=O)c(-c2ccccc2)c(O)c2ccccc21	C2C12 statin 120 (no result: Vif inh)
C[C@@H]1CN([C@H](C)CO)C(=O)c2cc(C#CCN(C)C)cnc2O[C@@H]1CN(C)C(=O)c1ccc(F)cc1	none (no result: SR-BI HDL uptake, Vif inh, SR-BI uptake up)
COc1cccc(CNC(=O)CCC2CCCN(C(=O)C3=CC(=O)CC(C)(C)O3)C2)c1 (configuration not stated)	C2C12 statin 79.2
O=C(N/N=C/c1cc([N+](=O)[O-])ccc1N1CCCCCC1)c1ccccn1	SR-BI HDL uptake 80 (no result: Vif inh, C2C12 statin)
O=C(O)c1cccc(Nc2nc(N3CCOCC3)nc(N3CCOCC3)n2)c1	none
C[C@@H]1CN([C@H](C)CO)C(=O)c2cc(NS(=O)(=O)c3ccc(Cl)cc3)ccc2O[C@@H]1CN(C)S(=O)(=O)c1cn(C)cn1	none (no result: SR-BI HDL uptake, Vif inh, SR-BI uptake up)
O=C(Nc1ccccc1)[C@@H]1[C@@H](CO)[C@@H]2Cn3c(cccc3=O)[C@@H]2N1C(=O)C1CCC1	none (no result: SR-BI HDL uptake, Vif inh, SR-BI uptake up)
COc1cccc(NC(=O)Nc2ccc3c(c2)C(=O)N(C)[C@@H]2CC[C@H](CC(=O)NCCc4ccccc4)O[C@@H]2CO3)c1	none (no result: SR-BI HDL uptake, Vif inh, SR-BI uptake up)
COc1ccc(-c2csc(C3=C(O)CN(Cc4ccc(Cl)cc4)C3=N)n2)cc1OC	SR-BI HDL uptake 87
C[C@@H]1CN([C@@H](C)CO)C(=O)Cc2cc(NS(=O)(=O)c3ccccc3)ccc2O[C@H]1CN(C)Cc1ccc(C(F)(F)F)cc1	none (no result: SR-BI HDL uptake, Vif inh, SR-BI uptake up)
O=C(O)C1CCC(=O)N(C2CC2)C1c1ccccc1 (configuration not stated)	C2C12 statin 106.6 (no result: Vif inh)
CC12CCC(C(=O)N(CSC(=S)N/N=C\c3ccccc3O)C1=O)C2(C)C (configuration not stated)	SR-BI HDL uptake 104.2
CSc1ccccc1OCc1cc(C(=O)N(C)Cc2cc(C)[nH]n2)no1	none
C/C(=N\NC(=O)c1cccc(N/N=C(\C)c2cc(O)ccc2O)c1)c1cc(O)ccc1O	SR-BI HDL uptake 85 (no result: C2C12 statin)
CCC(=O)Nc1cccc(C2=NN(c3ccccc3)C(c3ccc(OC)cc3)C2)c1 (configuration not stated)	SR-BI HDL uptake 70
Cc1nc2c(C(=O)NCc3ccco3)cnn2c(C)c1Cc1ccc(F)cc1Cl	none
C[C@H]1CN([C@@H](C)CO)S(=O)(=O)c2ccc(C#CC3(O)CCCC3)cc2O[C@H]1CN(C)C(=O)Cc1ccncc1	none (no result: SR-BI HDL uptake, Vif inh, SR-BI uptake up)
COc1ccc(NC(=O)c2sc3nc(N4CCOCC4)c4c(c3c2N)CC(C)(C)OC4)cc1	none
C[C@H]1CN([C@@H](C)CO)C(=O)c2cc(NC(=O)C3CCCCC3)ccc2O[C@@H]1CN(C)S(=O)(=O)c1ccc(F)cc1	none (no result: SR-BI HDL uptake, Vif inh, SR-BI uptake up)
CCC(C(=O)Nc1ccccc1-c1ccccc1)c1ccccc1 (configuration not stated)	C2C12 statin 113
CCOC(=O)N1CCN(S(=O)(=O)c2ccc3[nH]cc(C(=O)O)c(=O)c3c2)CC1	C2C12 statin 97
CCOc1ccccc1N(CC(=O)Nc1c(C)n(C)n(-c2ccccc2)c1=O)S(=O)(=O)c1ccccc1	SR-BI uptake up 71 (no result: C2C12 statin)
Cn1c(N)c(C(=O)COC(=O)C2(c3cccc(F)c3)CCCC2)c(=O)n(C)c1=O	C2C12 statin 108
O=CN1CCC(=O)N(Cc2ccccc2)c2ccccc21	C2C12 statin 109
Cc1ccnc(NC(=S)NC(=O)c2ccco2)c1	SR-BI uptake up 63.7 (no result: C2C12 statin)
Cc1nc2sc(C#N)c(N)c2c2c1CCCC2	none
C[C@@H]1CN([C@@H](C)CO)S(=O)(=O)c2ccc(C#CCN(C)C)cc2O[C@@H]1CN(C)Cc1cccnc1	none (no result: SR-BI HDL uptake, Vif inh, SR-BI uptake up)
O=[N+]([O-])c1ccccc1/C=C/C=N/Nc1ccc(S(=O)(=O)Nc2ccc(Cl)cc2)cc1[N+](=O)[O-]	SR-BI HDL uptake 100
COCCCNC(=S)N1CCN(c2nc(C)nc3sc4c(c23)CCCC4)CC1	none
Cn1nnnc1SCc1ccc(C(=O)Nc2ccc(Br)cc2)cc1	Vif inh 81
O=C(Nc1cccc(-c2csc(Nc3ccccc3)n2)c1)c1cc([N+](=O)[O-])cc(C(F)(F)F)c1	SR-BI HDL uptake 97
O=C(NC1CCN(Cc2ccccc2)CC1)c1ccc(S(=O)(=O)NCc2ccco2)cc1	none
O=C(C[C@@H]1C=C[C@@H](NC(=O)c2cccc(F)c2)[C@H](CO)O1)NCc1ccc(Oc2ccccc2)cc1	none (no result: SR-BI HDL uptake, Vif inh, SR-BI uptake up)
COc1ccc(N2CCN(c3nc4c(c(=O)n(C)c(=O)n4C)n3CCCc3ccccc3)CC2)cc1	SR-BI uptake up 373
C(=Cc1c[nH]c2ccccc12)c1nccc2ccccc12	SR-BI HDL uptake 71.5
COc1cccc(NC(=O)N[C@H]2CC[C@@H](CC(=O)N3CCCCC3)O[C@H]2CO)c1	none (no result: SR-BI HDL uptake, Vif inh, SR-BI uptake up)
COC(=O)c1ccccc1NC(=O)C1CCN(C(=O)Cc2ccccc2)CC1	none (no result: SR-BI uptake up)
COc1ccccc1OCCn1cc(/C=N/NC(N)=S)c2ccccc21	SR-BI HDL uptake 77
CCCC(=O)Nc1ccc2c(c1)C(=O)N(C)[C@H]1CC[C@@H](CC(=O)NCC3CC3)O[C@@H]1CO2	none (no result: SR-BI HDL uptake, Vif inh, SR-BI uptake up)
O=C(NCC1CC1)[C@@H]1[C@@H](CO)[C@@H]2Cn3c(cccc3=O)[C@@H]2N1C(=O)CC1CC1	none (no result: SR-BI HDL uptake, Vif inh, SR-BI uptake up)
COc1ccc(S(=O)(=O)N(C)C[C@H]2Oc3ccc(N(C)C)cc3CC(=O)N([C@@H](C)CO)C[C@@H]2C)cc1	none (no result: SR-BI HDL uptake, Vif inh, SR-BI uptake up)
CC(C)[C@H](NS(=O)(=O)c1ccccc1)C(=O)OCC(=O)NC(=O)NC1CCCCC1	C2C12 statin 114
CN(Cc1ccccc1)Cc1c(O)ccc2ccccc12	none
Oc1ccc(/C=N/N=C/c2ccc(O)c(O)c2)cc1O	Vif inh 72
CCn1c(CNc2ccc(F)cc2)nnc1SCC(=O)Nc1ccccc1OC	none
COc1cccc(S(=O)(=O)N[C@@H]2CC[C@@H](CCn3cc(-c4ccccn4)nn3)O[C@@H]2CO)c1	none (no result: SR-BI HDL uptake, Vif inh, SR-BI uptake up)
COc1ccc2c(Cl)c(-c3nnc(SCC(N)=O)n3C)sc2c1	none
O=C(Nc1cccc(C(F)(F)F)c1)c1ccc2nc(-c3ccco3)c(-c3ccco3)nc2c1	SR-BI HDL uptake 82 (no result: C2C12 statin)
Cc1ccc(S(=O)(=O)Nc2ccc3c(c2)CC(=O)N([C@H](C)CO)C[C@H](C)[C@@H](CN(C)C)O3)cc1	none (no result: SR-BI HDL uptake, Vif inh, SR-BI uptake up)
C[C@@H]1CN([C@H](C)CO)C(=O)c2cccc(NC(=O)c3ccc(-c4nccs4)cc3)c2O[C@H]1CN(C)S(=O)(=O)c1ccc(F)cc1	none (no result: SR-BI HDL uptake, Vif inh, SR-BI uptake up)

Assay outcomes as filed in PubChem BioAssay.
